In ChEMBL document CHEMBL4033790, “Design and Synthesis of Novel Deuterated Ligands Functionally Selective for the γ-Aminobutyric Acid Type A Receptor (GABAAR) α6 Subtype with Improved Metabolic Stability and Enhanced Bioavailability” (J Med Chem, 2018):

Columns and labels:
Brain [1] = assay: AUC (0 to 24 hrs) in Wistar rat brain at 2 mg/kg administered as single dose via oral gavage by HPLC-MS/MS analysis; assay type: ADME, organism-based; set-up: time < 24 hr, dose 2 mg/kg, route oral; details: in vivo
[2] = Terminal elimination half-life in Wistar rat brain at 10 mg/kg, ip administered as single dose by HPLC-MS/MS analysis; assay type: ADME, organism-based; details: read-out: beta t1/2 (converted)
Procedure, shortened: (§1)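 Male Wistar rats (250–350 g) received a single i.p. dose of 10 mg/kg as a 5 mg/ml suspension in 85% water, 14% propylene glycol and 1% Tween 80. Three rats per time point were sacrificed at 5, 20, 60, 180 and 720 min for plasma and brain. Samples were cleaned up by solid-phase extraction and quantified by HPLC-MS/MS.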

[3] = Oral bioavailability in Wistar rat plasma at 2 mg/kg administered as single dose via gavage by HPLC-MS/MS analysis; assay type: ADME, organism-based
Procedure, shortened: (§2)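 Male Wistar rats (250-350 g) received a single 2 mg/kg dose, nanoemulsion formulation, by oral gavage or IV. Three rats per time point (5, 30, 120, 480, 1440 min); plasma and brain collected. Compound extracted by solid-phase extraction and quantified by HPLC-MS/MS. Absolute oral bioavailability was calculated from plasma AUC after the two routes.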

[4] = AUC (0 to 12 hrs) in Wistar rat plasma at 10 mg/kg, ip administered as single dose by HPLC-MS/MS analysis; assay type: ADME, organism-based; set-up: time < 12 hr, dose 10 mg/kg, route intraperitoneal
Mus musculus [5] = assay: Hyperlocomotor activity in C57BL/6 mouse assessed as total distance travelled at 3 to 10 mg/kg, ip after 60 mins; assay type: ADME, organism-based; details: in vivo, 1 h
[6] = Tmax in Wistar rat brain at 10 mg/kg, ip administered as single dose by HPLC-MS/MS analysis; assay type: ADME, organism-based; procedure, shortened: as §1
[7] = Tmax in Wistar rat plasma at 2 mg/kg, iv administered as single dose by HPLC-MS/MS analysis; assay type: ADME, organism-based
Procedure, shortened: (§3)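 Male Wistar rats (250–350 g) received a single 2 mg/kg dose, by oral gavage or IV, from nanoemulsion formulations. Three rats per time point were sampled for plasma and brain at 5, 30, 120, 480 and 1440 min. Compound levels were measured by HPLC-MS/MS after solid-phase extraction; oral bioavailability was derived from plasma AUCs for the two routes.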

[8] = Cmax in Wistar rat plasma at 2 mg/kg administered as single dose via oral gavage measured at 5 to 1440 mins post dose by HPLC-MS/MS analysis; assay type: ADME, organism-based; set-up: dose 2 mg/kg, route oral
Procedure, shortened: (§4)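 Absolute oral bioavailability study in Wistar rats: single 2 mg/kg dose by oral gavage or IV, using nanoemulsion formulations. Three rats per time point (5, 30, 120, 480, 1440 min). Plasma and brain were extracted by solid phase extraction and levels measured by HPLC-MS/MS. Bioavailability was calculated from plasma AUC for the two routes.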

[9] = target: Voltage-gated inwardly rectifying potassium channel KCNH2 (Homo sapiens, UniProt Q12809); assay: Displacement of [3H]-dofetilide from human ERG expressed in HEK cell membranes at >10 uM after 60 to 90 mins by scintillation counting
[10] = Ratio of brain AUC (0 to t) to plasma AUC (0 to t), Kp of the compound in Wistar rat at 10 mg/kg, ip administered as single dose by HPLC-MS/MS analysis; assay type: ADME, organism-based
[11] = Terminal elimination half-life in Wistar rat plasma at 10 mg/kg, ip administered as single dose by HPLC-MS/MS analysis; assay type: ADME, organism-based; details: read-out: beta t1/2 (converted); procedure, shortened: as §1
Brain [12] = assay: AUC (0 to 12 hrs) in Wistar rat brain at 10 mg/kg, ip administered as single dose by HPLC-MS/MS analysis; assay type: ADME, organism-based; set-up: dose 10 mg/kg, time < 12 hr, route intraperitoneal; details: in vivo
Brain [13] = assay: AUC (0 to 24 hrs) in Wistar rat brain at 2 mg/kg, iv administered as single dose by HPLC-MS/MS analysis; assay type: ADME, organism-based; set-up: time < 24 hr, dose 2 mg/kg, route intravenous; details: in vivo
Rattus norvegicus = assay: Hyperlocomotor activity in Wistar rat assessed as total distance travelled at 3 to 10 mg/kg, ip after 60 mins; assay type: ADME, organism-based; details: in vivo, 1 h
[14] = AUC (0 to 24 hrs) in Wistar rat plasma at 2 mg/kg administered as single dose via oral gavage by HPLC-MS/MS analysis; assay type: ADME, organism-based; set-up: dose 2 mg/kg, time < 24 hr, route oral
[15] = Tmax in Wistar rat plasma at 10 mg/kg, ip administered as single dose by HPLC-MS/MS analysis; assay type: ADME, organism-based; procedure, shortened: as §1
[16] = Cmax in Wistar rat brain at 2 mg/kg administered as single dose via oral gavage measured at 5 to 1440 mins post dose by HPLC-MS/MS analysis; assay type: ADME, organism-based; set-up: dose 2 mg/kg, route oral; procedure, shortened: as §2
[17] = Cmax in Wistar rat plasma at 10 mg/kg, ip administered as single dose measured at 5 to 720 mins post dose by HPLC-MS/MS analysis; assay type: ADME, organism-based; set-up: dose 10 mg/kg, route intraperitoneal
Procedure, shortened: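 Male Wistar rats (250-350 g) given a single 10 mg/kg i.p. dose of a 5 mg/ml suspension in 85% distilled water, 14% propylene glycol, 1% Tween 80. Three rats per time point (5, 20, 60, 180, 720 min). Blood and brain were collected after sacrifice. Drug was recovered by solid phase extraction and quantified by HPLC-MS/MS.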

[18] = Tmax in Wistar rat plasma at 2 mg/kg administered as single dose via oral gavage by HPLC-MS/MS analysis; assay type: ADME, organism-based; procedure, shortened: as §3
[19] = Tmax in Wistar rat brain at 2 mg/kg administered as single dose via oral gavage by HPLC-MS/MS analysis; assay type: ADME, organism-based; procedure, shortened: as §3
[20] = Terminal elimination half-life in Wistar rat brain at 2 mg/kg administered as single dose via oral gavage by HPLC-MS/MS analysis; assay type: ADME, organism-based; details: read-out: beta t1/2 (converted); procedure, shortened: as §3
[21] = Terminal elimination half-life in Wistar rat plasma at 2 mg/kg administered as single dose via oral gavage by HPLC-MS/MS analysis; assay type: ADME, organism-based; details: read-out: beta t1/2 (converted); procedure, shortened: as §3
[22] = Tmax in Wistar rat brain at 2 mg/kg, iv administered as single dose by HPLC-MS/MS analysis; assay type: ADME, organism-based; procedure, shortened: as §3
[23] = Metabolic stability in mouse liver microsomes assessed as parent compound remaining at 10 uM after 60 mins by LC-MS analysis; assay type: ADME, microsome; details: read-out: Stability
Procedure, shortened: (§5)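 The 60 min samples of the microsomal incubation (10 μM compound, human or mouse liver microsomes at 0.5 mg/mL, NADPH regenerating system, 37 °C) were analysed by LC-MS. Detection used SIM mode with dual ESI/APCI ionization, calibrated to the retention times and masses of the parent and its O-demethylated metabolites. Peak intensities were measured.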

[24] = Cmax in Wistar rat plasma at 2 mg/kg, iv administered as single dose measured at 5 to 1440 mins post dose by HPLC-MS/MS analysis; assay type: ADME, organism-based; set-up: dose 2 mg/kg, route intravenous; procedure, shortened: as §4
Brain [25] = assay: Oral bioavailability in Wistar rat brain at 2 mg/kg administered as single dose via gavage by HPLC-MS/MS analysis; assay type: ADME, organism-based; details: in vivo; procedure, shortened: as §2
Mus musculus [26] = assay: Neurotoxicity in Swiss Webster mouse assessed as induction of motor impairment at 40 mg/kg administered via oral gavage measured after 10 to 60 mins by rotarod method; assay type: toxicity, organism-based; details: in vivo
Procedure, shortened: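 Female mice were given a single oral gavage dose of 40 mg/kg, either in 50% PBS/40% propylene glycol/10% DMSO or, for poorly soluble compounds, in 2% polyethylene glycol plus 2.5% hydroxymethyl cellulose. Rotarod performance was tested 10, 30 and 60 min after dosing, with diazepam 5 mg/kg as positive control.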

[27] = Terminal elimination half-life in Wistar rat plasma at 2 mg/kg, iv administered as single dose by HPLC-MS/MS analysis; assay type: ADME, organism-based; details: read-out: beta t1/2 (converted); procedure, shortened: as §3
[28] = Metabolic stability in human liver microsomes assessed as parent compound remaining at 10 uM after 60 mins by LC-MS analysis; assay type: ADME, microsome; details: read-out: Stability; procedure, shortened: as §5

Chain of Voltage-gated inwardly rectifying potassium channel KCNH2 (Q12809 whole entry): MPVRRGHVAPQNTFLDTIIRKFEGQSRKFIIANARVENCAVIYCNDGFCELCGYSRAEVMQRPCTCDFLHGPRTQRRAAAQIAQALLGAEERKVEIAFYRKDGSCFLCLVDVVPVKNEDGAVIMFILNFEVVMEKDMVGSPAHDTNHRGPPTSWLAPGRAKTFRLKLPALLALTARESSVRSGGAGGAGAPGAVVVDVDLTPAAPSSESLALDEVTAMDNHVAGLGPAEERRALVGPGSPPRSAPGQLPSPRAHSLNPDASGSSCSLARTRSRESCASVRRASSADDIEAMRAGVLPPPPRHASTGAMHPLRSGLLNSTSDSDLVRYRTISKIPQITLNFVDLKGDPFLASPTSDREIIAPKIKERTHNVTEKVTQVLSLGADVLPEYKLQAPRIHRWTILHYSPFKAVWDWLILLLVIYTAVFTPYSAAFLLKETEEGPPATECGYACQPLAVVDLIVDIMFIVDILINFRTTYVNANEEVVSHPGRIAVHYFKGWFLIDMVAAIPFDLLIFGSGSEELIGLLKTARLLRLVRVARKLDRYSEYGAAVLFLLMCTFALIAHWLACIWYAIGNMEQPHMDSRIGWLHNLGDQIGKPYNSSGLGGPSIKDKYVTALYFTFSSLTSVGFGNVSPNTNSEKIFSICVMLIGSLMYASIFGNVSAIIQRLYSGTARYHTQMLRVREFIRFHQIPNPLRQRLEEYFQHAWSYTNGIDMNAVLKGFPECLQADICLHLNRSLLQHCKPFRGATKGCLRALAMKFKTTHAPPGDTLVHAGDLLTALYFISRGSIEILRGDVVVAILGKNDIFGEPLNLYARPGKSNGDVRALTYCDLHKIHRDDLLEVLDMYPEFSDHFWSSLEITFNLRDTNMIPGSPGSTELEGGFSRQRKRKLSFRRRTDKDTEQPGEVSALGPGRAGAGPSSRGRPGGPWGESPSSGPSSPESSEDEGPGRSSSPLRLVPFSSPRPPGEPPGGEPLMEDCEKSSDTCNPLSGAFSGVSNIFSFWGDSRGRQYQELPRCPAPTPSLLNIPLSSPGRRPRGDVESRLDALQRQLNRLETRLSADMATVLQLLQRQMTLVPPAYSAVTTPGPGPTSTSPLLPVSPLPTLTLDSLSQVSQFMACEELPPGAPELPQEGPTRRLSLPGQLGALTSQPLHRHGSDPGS

SMILES	AUC (Brain [1]) [ng·h/g]	half-life [2] [h]	bioavailability [3] [%]	AUC(0-t) at 12 h [4] [ng·h/mL]	Activity (Mus musculus [5])	Tmax [6] [h]	Tmax [7] [h]	Cmax [8] [ng/mL]	inhibition (INH) [9]	Kp [10]	half-life [11] [h]	AUC (Brain [12]) [ng·h/g]	AUC (Brain [13]) [ng·h/g]	Activity (Rattus norvegicus)	AUC(0-t) at 24 h [14] [ng·h/mL]	Tmax [15] [h]	Cmax [16] [ng/g]	Cmax [17] [ng/mL]	Tmax [18] [h]	Tmax [19] [h]	other results
[2H]C([2H])([2H])Oc1ccc(-n2nc3c4ccc(OC)cc4[nH]cc-3c2=O)cc1	513.12	2.28	100	24200	Toxic	2.33	0	222	Not Active	0.13	3.54	3350.72	573.46	Toxic	3000	1.67	67.3	4430	5.5	3.5	half-life [20]: 4.2 h; half-life [21]: 1.4 h; Tmax [22]: 1.36 h; remaining at 1 h, 10 µM [23]: 92.8%; Cmax [24]: 728 ng/mL; F (Brain [25]): 89.5%; Activity (Mus musculus [26]): Non-Toxic; half-life [27]: 1.95 h; remaining at 1 h, 10 µM [28]: 91.7%
COc1ccc(-n2nc3c4ccc(OC)cc4[nH]cc-3c2=O)cc1	708.21	1.96	66.9	28800	Toxic	2.33	0	173	Not Active	0.08	1.51	2177.98	857.8	Toxic	1270	1	67.3	5050	2	1.5	half-life [20]: 12.7 h; half-life [21]: 9 h; Tmax [22]: 0.86 h; remaining at 1 h, 10 µM [23]: 80.3%; Cmax [24]: 597 ng/mL; F (Brain [25]): 82.6%; Activity (Mus musculus [26]): Non-Toxic; half-life [27]: 5.29 h; remaining at 1 h, 10 µM [28]: 86.1%
